# Assay outcomes (PubChem)
# Hits are enriched below; roughly 1.6% of the tested compounds scored in any of these assays.
# PPC-1+TRAIL kill: PPC-1 cancer cell killing with TRAIL present; PPC-1 cells + TRAIL, ATPLite viability luminescence; cell killing (% activity), % at 4 µM or 5 µM; 220,000 compounds, 0.41% hits; AID 1443;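 active means cell killing above 50% in the first pass at 4 µM, then a duplicate retest at 5 µM averaging 50% or more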;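 further: plate controls were cells with TRAIL plus DMSO for no effect and medium-only wells lacking cells for full effect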
# TRAIL sens C8: sensitizes caspase-8 expressing cells to TRAIL. NB7+C8 cells + TRAIL, ATPlite viability luminescence. inhibition (viability loss, TRAIL sensitization), % at 10 µM. 360,000 compounds, 1% hits. AID 624354;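 active means compounds causing at least 50% loss of cell viability in the single-dose screen, relative to plate controls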
# FLuc stim CS: firefly luciferase counter-screen for stimulation assays | P08659 | ATPlite luciferase biochemical, luminescence, 10 min; 0 = ATP-free wells, 1 = DMSO control | activation factor at 10 µM | 200,000 tested, under 10 active | AID 1027;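 active means luciferase activation factor, scaled between plate controls, of at least 2 with compound at 10 µM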
# Target sequence (P08659 whole entry, looked up): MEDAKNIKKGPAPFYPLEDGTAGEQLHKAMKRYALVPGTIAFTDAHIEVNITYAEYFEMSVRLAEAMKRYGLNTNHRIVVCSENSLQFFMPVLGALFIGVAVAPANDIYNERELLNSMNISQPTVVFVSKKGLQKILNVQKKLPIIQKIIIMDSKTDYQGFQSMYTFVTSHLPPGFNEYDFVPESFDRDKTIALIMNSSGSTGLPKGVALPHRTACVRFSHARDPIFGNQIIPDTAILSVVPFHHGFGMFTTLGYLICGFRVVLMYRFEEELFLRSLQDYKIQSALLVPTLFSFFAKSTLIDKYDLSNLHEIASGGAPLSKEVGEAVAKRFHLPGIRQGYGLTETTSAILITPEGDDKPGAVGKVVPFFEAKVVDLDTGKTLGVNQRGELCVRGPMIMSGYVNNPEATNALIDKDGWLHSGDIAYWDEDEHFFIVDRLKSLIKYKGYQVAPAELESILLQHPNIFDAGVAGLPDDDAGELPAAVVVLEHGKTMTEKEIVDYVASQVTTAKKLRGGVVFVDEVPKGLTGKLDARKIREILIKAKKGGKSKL
#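 Material: Luciferase/luciferin reagent mix | Doses: Test compounds dosed from 2 mM stocks in 100% DMSO | Timing: 10 min incubation after luciferase reagent addition, room temperature | Measured by: Luminescence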
# FLuc inh counter: Photinus pyralis luciferase inhibition counter-screen. 200,000 compounds, 1.5% hits. ATPLite firefly luciferase biochemical luminescence, 10 min. inhibition, % at 10 µM;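 active means inhibition above about 50% when tested at 10 µM, limit read from the data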
# Active calls of the source: *; · = no result given.
SMILES,PPC-1+TRAIL kill,TRAIL sens C8,FLuc stim CS,FLuc inh counter
Cc1cc(OCc2nc(N)nc(N)c2-c2ccc(Cl)c(Cl)c2)ccc1[N+](=O)[O-],·,83*,·,·
CC(NC(=O)c1ccco1)C(=O)N1CCN(C(c2ccccc2)c2ccccc2)CC1 (configuration not stated),·,-2,·,·
COc1cc(CCCN2C(=S)NC[C@@H]2CC2CCCCC2)cc(OC)c1OC,12,-3,·,·
CCN(CC(=O)Nc1ccc(N2CCOCC2)cc1)C(=O)c1ccc(C(F)(F)F)cc1,-10,-9,1,-4
Nc1ccc2oc(-c3ccccc3Cl)nc2c1,42,47,0.3,75*
COc1cc(NC(=O)c2ccc(S(=O)(=O)N(C)c3ccccc3)cc2)cc(OC)c1,·,4,·,·
Cc1ccc(C(=O)O/N=C(\N)c2nonc2N)cc1,-7,-4,0.2,84*
COC(=O)c1ccc(-c2nc3ccccc3[nH]2)cc1,36,82*,0.1,91*
Cc1ccc(C(=O)NCCn2c(N)c(C#N)c3nc4ccccc4nc32)cc1,73*,-8,1.1,-8
Cn1cc(C(=O)c2ccccc2)cc1-c1nc2ccccc2n1C,-1,13,1.1,-8
O=C(N/N=C/c1ccc(O)cc1)c1ccc(NC(=O)c2ccccc2Br)cc1,9,11,1,-3
O=C(NC1=NCCS1)c1ccc(-c2ccc(Cl)cc2)o1,29,43,0.3,66*
CN(C)c1ccc(N=Nc2ccccc2C(=O)OCC(=O)NCC2CCCCC2)cc1,18,22,0.5,48
COc1ccc(CNC(=O)C[C@H]2C[C@H](C(=O)N3CCCCC3)[C@@]3(CCc4ccccc4)c4[nH]c5ccc(Cl)cc5c4CCN3C2=O)cc1OC,·,27,·,·
Cc1ncoc1C(=O)Nc1ccc2c(c1)OCCO2,6,8,0.6,37
O=C1C(C2=C(O)c3ccccc3C2=O)=Nc2ccccc21,17,89*,0.7,30
Cc1ccc(C(=O)Nc2ccc3ccccc3c2)cc1,·,83*,·,·
COc1cccc(N/C=C/C(=O)c2ccc(Cl)cc2)c1,53*,53*,0.2,83*
O=[N+]([O-])c1cc(S(=O)(=O)C(F)(F)F)ccc1Sc1nc2ccccc2[nH]1,11,86*,1.1,-7
OCCOCCN1CCN(C2=Nc3ccccc3Sc3ccccc32)CC1,24,1,1,0
CC(C)NC(=O)C1(C)CCCCN1Cc1ccc(OCc2ccccc2)cc1 (configuration not stated),·,7,·,·
O=C(CCl)N1N=C(c2cccs2)CC1c1ccco1 (configuration not stated),8,91*,1,-5
CSc1ccccc1C(=O)Nc1ccc2c(c1)OCCO2,5,6,0.9,6
O=C1c2ccccc2C(c2nnnn2Cc2ccccc2)N1CCc1c[nH]c2ccccc12 (configuration not stated),·,9,·,·
COc1ccc(OC)c(CCNC(=O)c2ccccc2NC(=O)C2=C(C)OCCS2)c1,·,-24,·,·
SMILES,PPC-1+TRAIL kill,TRAIL sens C8,FLuc stim CS,FLuc inh counter
O=C(NC(=S)Nc1nc2c(s1)CCCC2)c1ccccc1,23,71*,0.4,63*
COc1ccc(OC)c(NC(=O)c2nc(S(=O)(=O)Cc3ccccc3)ncc2Cl)c1,·,96*,·,·
O=S1(=O)CCOCCCN1Cc1ccccc1Br,·,1,·,·
CCCS(=O)(=O)NC(=O)C1(C)CCCN(C(=O)Cc2ccc3ccccc3c2)C1 (configuration not stated),·,-17,·,·
COc1ccc(-n2nc(C(=O)NCC(=O)N3CCN(c4ccccc4)CC3)c3ccccc3c2=O)c(OC)c1,·,62*,·,·
S=C(c1ccc(-c2cccc(Cl)c2)o1)N1CCCCC1,-4,5,0.5,54*
Cc1cccc(C)c1OC(=O)CN1C(=O)c2ccccc2C1=O,·,-10,·,·
NC(Cc1ccc(C(F)(F)F)cc1)c1csc(Nc2nncc3ccccc23)n1 (configuration not stated),·,69*,·,·
O=C(N/N=C/c1ccc(Br)o1)c1ccc2c(c1)OCCO2,23,40,0.3,74*
CC(C)OC(=O)CC1C(=O)NCCN1C(=S)NC(=O)c1cccs1 (configuration not stated),-26,1,1.1,-5
CN(c1cccc(NC(=O)COc2ccc(Cl)cc2Cl)c1)S(C)(=O)=O,36,57*,0.3,69*
c1ccc2sc(Nc3nc4cc5c(cc4s3)OCO5)nc2c1,20,11,0.5,46
